# Assay outcomes (PubChem)
# A selection: hits, their analogues and other compounds. The true share with any hit is near 3.2%.
# MEKK3 PB1 HTS = modulators (inhibitors or enhancers) of MEK5 binding to human MEKK3 PB1 domain. AID 1529. actives 1.4% (n = 290,000). binding response (% of control), % at 10 µM. bead-based flow cytometry, Alexa488-MEK5 binding to MEKK3; actives lie on both sides; 0 = blocked by unlabeled MEK5, 100 = vehicle;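 active = binding response more than 3 SD above or below the average of its plate-row segment, actives on both sides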;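 also: Alexa488 bead fluorescence after subtracting the streptavidin-only scavenger bead signal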
# DSG3 Ab inh = inhibitors of pemphigus antibody binding to human desmoglein-3; actives 0.48% (n = 310,000); binding (percent of control), % at 10 µM; P32926; DSG3-coupled beads, scFv-anti-DSG3-GFP binding, flow cytometry; stronger effect = lower value;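 active = binding more than 3 SD below its plate's average and above zero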;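 also: hits lower antibody fragment binding to DSG3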
# MEKK2 mut-MEK5 = signal of MEK5 binding to mutant human MEKK2 PB1 domain; percent response, % at 10 µM; bead flow cytometry, Alexa488-MEK5 binding to MEKK2 mutant; actives 0.35% (n = 290,000); in the data active = percent response above about 24%, passing the limit was not always enough
# Apaf-1 inh = blocks human Apaf-1 apoptosome activity; O14727; reconstituted apoptosome caspase-3 activity, DEVD-Rh110 fluorescence; inhibition, % at 20 µM; actives 0.71% (n = 330,000); AID 489030; active = inhibition of at least 40% at 20 µM;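 also: plate controls were DMSO wells for no effect and DEVD-CHO caspase inhibitor wells for full effect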
#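 Material: biochemical Apaf-1 apoptosome reconstitution. Medium: Hepes buffer, pH 7.5. Also added: cytochrome c activation, bis-DEVD rhodamine 110 substrate. Timing: 30 min compound preincubation, 50 min activation, room temperature. Measured by: rhodamine 110 fluorescence at Ex 480/Em 540 nm.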
# UBC13 inh = inhibitors of human UBC13 polyubiquitin chain formation; P61088; TR-FRET; actives 0.47% (n = 330,000); AID 485273; inhibition, % at 20 µM; in the data active = inhibition above about 45%, passing the limit was not always enough
# MEKK2wt PB1 HTS = raises or lowers MEK5 binding to wildtype human MEKK2 PB1 domain | bead flow cytometry, Alexa488-MEK5 binding to MEKK2 WT; actives lie on both sides | AID 1531 | actives 1.1% (n = 290,000) | binding response (% of control), % at 10 µM | Q9Y2U5; in the data active = binding response below about 67% or above about 130%
# MEKK2wt confirm = raises or lowers MEK5 binding to wildtype human MEKK2, retest | shares compounds with MEKK3 PB1 HTS | bead flow cytometry, Alexa488-MEK5 binding to MEKK2 WT; actives lie on both sides | binding response (% of control), % at 10 µM | actives 2.4% (n = 5,900); in the data active = binding response below about 16% or above about 210%; inactive = in between
# MEKK2mut-MEK5 = signal of MEK5 binding to mutant human MEKK2, retest; shares compounds with MEKK3 PB1 HTS; bead flow cytometry, Alexa488-MEK5 binding to MEKK2 mutant; percent response, % at 10 µM; actives 2% (n = 5,900); AID 1893; in the data active = percent response mostly above about 71%, no sharp cut-off; inactive = mostly below about 38%;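 also: higher means compound restores mutant binding toward wildtype level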
# MEKK3-MEK5 inh = MEKK3-MEK5 PB1 inhibition, single concentration confirmation. bead flow cytometry, Alexa488-MEK5 binding to MEKK3; stronger effect = lower value. AID 1894. binding response (% of control), % at 10 µM. shares compounds with MEKK3 PB1 HTS. actives 1.8% (n = 5,900);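 active = binding response below 72% of control, or above a set upper limit, though filed actives all read lower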;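 also: 100% = DMSO only wells and 0% = binding blocked by excess unlabeled MEK5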
# Active calls of the source: *; ? = inconclusive; . = not tested or not shown; ! = a repeat was not active; [ ] = another dose, or the depositor's remark.
SMILES,MEKK3 PB1 HTS,DSG3 Ab inh,MEKK2 mut-MEK5,Apaf-1 inh,UBC13 inh,MEKK2wt PB1 HTS,MEKK2wt confirm,MEKK2mut-MEK5,MEKK3-MEK5 inh
CC(N)Cc1c[nH]c2ccc(O)cc12 (centres undefined),.,112.8,.,.,.,.,.,.,.
CC[C@@H]1C(=O)OC[C@@H]1Cc1cncn1C,.,117.3,.,.,.,.,.,.,.
Nc1ccccc1N=Cc1c(O)n(CCC2=CCCCC2)c(=O)[nH]c1=O,104.0,99.9,-2.0,17.8,4.7,96.0,.,.,.
CN(C)CCN(CC1CCCN(Cc2ccccc2F)C1)C(=O)Cc1c(F)cccc1F (centres undefined),104.0,107.7,10.0,-2.0,7.1,114.0,.,.,.
Cc1[nH]c2ccc(OCc3ccccc3)cc2c1CCN,110.0,132.7,18.0,5.1,7.9,162.0*,133.0,14.0,105.0
CCN(CC)c1ccc(/C=N/c2sc3c(c2C#N)C2CCN3CC2)c(O)c1,109.0,488.7,92.0*,.,.,96.0,84.0,-22.0,93.0
CN(C)CCN(CC1CCCN(Cc2ccccc2F)C1)C(=O)Cc1ccccc1F (centres undefined),111.0,113.8,30.0*,.,.,121.0,115.0,5.0,102.0
CCN(CC)c1ccc(N=Cc2c(O)n(Cc3ccco3)c(=O)[nH]c2=O)cc1,97.0,.,-5.0,0.9,-11.6,92.0,.,.,.
CC(=O)OC1CCC2(C)C(CC(=O)C3C2CCC2(C)C(OC(C)=O)CCC32)C1 (centres undefined),.,86.1,.,.,.,.,.,.,.
O=c1[nH]c(=S)n(CCC2=CCCCC2)c(O)c1C=NCc1cccnc1,102.0,94.7,3.0,1.3,-10.4,99.0,.,.,.
CCN(CC)c1ccc(CN(C)CCc2ccc(OC)c(OC)c2)cc1,115.0,102.7,24.0*,-17.0,13.4,135.0*,114.0,7.0,107.0
CCCC[C@@H](C)C[C@@H](C)C(=O)N(C)[C@@H](CC(C)C)C(=O)N[C@H](C(=O)N(C)[C@H](C(=O)N1C[C@@H](O)C[C@H]1C(=O)N1C(=O)C=C[C@@H]1C)C(C)C)C(C)OC(C)=O (some centres undefined),.,101.5,.,12.1,22.7,.,.,.,.
Cc1c2cnn(CC(=O)N3CCC4(CC3)OCCO4)c(=O)c2c(C)n1Cc1ccccc1Cl,97.0,102.6,-1.0,0.4,1.4,100.0,.,.,.
Cc1ccccc1NC(=O)NCCN1CC1,95.0,87.0,23.0,15.1,16.3,144.0*,159.0,22.0,100.0
c1ccc(-c2[nH]c[n+](CC3CO3)c2-c2ccccc2)cc1 (centres undefined),104.0,.,40.0,51.1*,18.9,152.0*,110.0,0.0,100.0
Cc1cc(OC(=O)c2cccs2)c2c3c(c(=O)oc2c1)CCCC3,151.0*,106.8,0.0,26.2,11.9,108.0,100.0,-3.0,101.0
Cc1cc(C=C2C(=O)N(C)C(=S)N(C)C2=O)c(C)n1C1CCCCC1,95.0,101.6,-21.0,9.4,-30.4,72.0*[inhibitor],82.0,-9.0,99.0
OCCNc1c2c(nc3ccccc13)CCCC2,0.0*[inhibitor],91.1,-42.0,-2.2,-7.6,0.0*[inhibitor],104.0,-2.0,104.0
COCCOC(=O)c1c(N)n(Cc2ccco2)c2nc3ccccc3nc12,103.0,105.2,-1.0,27.3,-11.1,99.0,.,.,.
COc1ccc(C(=O)Oc2cccc3cccnc23)cc1S(=O)(=O)N1CCOCC1,101.0,118.5,-12.0,-15.5,14.2,96.0,.,.,.
O=C1N(c2cccc(Cl)c2)C(c2cccnc2)N2CCCN12 (centres undefined),74.0*[inhibitor],100.6,-11.0,-4.6,-1.3,77.0,101.0,-1.0,103.0
CC(C)OC(=O)c1c(N)n(Cc2ccco2)c2nc3ccccc3nc12,105.0,?,-2.0,4.0,-6.7,105.0,.,.,.
Cc1ccc2c(c1)[C@@H]1CN(C)CC[C@@H]1N2C(=O)Nc1cccc(C(F)(F)F)c1,110.0,97.6,26.0,11.4,11.1,139.0*,110.0,5.0,97.0
O=C(c1cc(C(=O)NCc2ccc(Cl)cc2)c(=O)n(Cc2ccc(Cl)cc2)c1)c1cc(F)ccc1O,134.0*,96.9,0.0,-9.8,-23.3,107.0,97.0,-9.0,103.0
CC[C@@H]1C(=O)OC[C@@H]1Cc1cncn1C,88.0,101.5,4.0,9.3,0.7,55.0*![inhibitor],99.0,-5.0,99.0
SMILES,MEKK3 PB1 HTS,DSG3 Ab inh,MEKK2 mut-MEK5,Apaf-1 inh,UBC13 inh,MEKK2wt PB1 HTS,MEKK2wt confirm,MEKK2mut-MEK5,MEKK3-MEK5 inh
NC(=O)Cn1cc(C(=O)c2ccccc2)c2ccccc21,109.0,102.4,4.0,11.5,-12.3,107.0,.,.,.
O=c1cccc2n1CC1CC2CN(Cc2ccc3c(c2)OCO3)C1 (centres undefined),2.0*[inhibitor],124.2,-27.0,-12.9,9.5,-1.0*[inhibitor],109.0,16.0,109.0
CCN(c1ccc(C(O)(C(=O)OC)C(F)(F)F)cc1)S(=O)(=O)c1ccc(C)cc1 (centres undefined),97.0,97.8,-3.0,15.1,2.3,97.0,.,.,.
CCC(C)N1C(=O)/C(=C\c2cc3c4c(c2)CCCN4CCC3)C(=O)NC1=S (centres undefined),76.0,165.4,-5.0,-2.0,-1.0,6.0*[inhibitor],58.0,-24.0,87.0
O=C(O)C1Cc2ccccc2N2CCCC12 (centres undefined),100.0,68.9,7.0,8.2,-4.8,107.0,.,.,.
CCC(C)N1C(=O)/C(=C\c2cnc(N(C)C)nc2)C(=O)NC1=S (centres undefined),101.0,110.8,-1.0,17.8,-17.7,96.0,.,.,.
O=C(NC12CC3CC(CC(C3)C1)C2)OC1CN2CCC1CC2 (centres undefined),98.0,92.0,2.0,-8.0,-2.4,106.0,.,.,.
OCCNCCc1c[nH]c2ccc(OCc3ccccc3)cc12,109.0,100.0,31.0*,13.8,21.7,164.0*,167.0,30.0,108.0
Cc1ccccc1C(=O)N1Cc2ccccc2-n2nncc2C1,.,100.6,.,.,.,.,.,.,.
Cc1cc(OCCN2CC2)c2ccccc2n1,93.0,.,15.0,6.8,5.2,141.0*,172.0,51.0,110.0
CCC1CN1P(=O)(c1ccccc1)N1CC1CC (centres undefined),.,93.3,.,.,.,.,.,.,.
COC(=O)C1=C(c2c(C)noc2C)C[C@@H]2CC[C@H]1N2C(=O)NCCOc1ccccc1,.,101.1,.,6.4,-3.8,.,.,.,.
CC(N)Cc1c[nH]c2ccc(OCc3cccs3)cc12 (centres undefined),119.0,102.3,11.0,15.7,11.2,140.0*,108.0,7.0,104.0
